Laboratory results as given in ChEMBL document CHEMBL1142136, “Contribution of target gene mutations and efflux to decreased susceptibility of Salmonella enterica serovar typhimurium to fluoroquinolones and other antimicrobials” (2007).
≈ marks a conversion by molar mass, not a printed value.

Key:
Assay type in all cases: functional, Salmonella enterica subsp. enterica serovar Typhimurium
Salmonella typhimurium [1] = test: Antimicrobial activity against Salmonella enterica serovar Typhimurium S21 tolC::Kan
Method in brief: (§1)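 MICs by automated broth microdilution panels, interpreted to CLSI broth microdilution standards. Ciprofloxacin additionally tested by agar dilution across 0.0075 to 128 μg/ml. Quality control strains: E. coli ATCC 25922 and 35218, Enterococcus faecalis ATCC 29212, S. aureus ATCC 29213, P. aeruginosa ATCC 27853. Test strains are kanamycin-marked deletion mutants of ground-beef isolate S21.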

Salmonella typhimurium [2] = test: Antimicrobial activity against Salmonella enterica serovar Typhimurium S21-4 gyrA+ with ParC S80I mutation
Method in brief: (§2)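 MICs measured by broth microdilution on the Sensititre automated system and interpreted by CLSI broth microdilution standards. Ciprofloxacin was also tested by agar dilution, widening the range to 0.0075–128 μg/ml. Quality control strains were E. coli ATCC 25922 and 35218, E. faecalis ATCC 29212, S. aureus ATCC 29213 and P. aeruginosa ATCC 27853.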

Salmonella typhimurium [3] = test: Antimicrobial activity against Salmonella enterica serovar Typhimurium S21-1 gyrA+; method in brief: as §2
Salmonella typhimurium [4] = test: Antimicrobial activity against Salmonella enterica serovar Typhimurium CHS38 gyrA+ with GyrA D87G mutation; method in brief: as §2
Salmonella typhimurium [5] = test: Antimicrobial activity against Salmonella enterica serovar Typhimurium CS3 acrAB::Kan with GyrA S83F, D87N, ParC S80I mutation; method in brief: as §2
Salmonella typhimurium [6] = test: Antimicrobial activity against Salmonella enterica serovar Typhimurium CS9 gyrA+ with GyrA S83F, D87N, ParC S80I mutation; method in brief: as §2
Salmonella typhimurium [7] = test: Antimicrobial activity against Salmonella enterica serovar Typhimurium CS9 with GyrA S83F, D87N, ParC S80I mutation; method in brief: as §2
Salmonella typhimurium [8] = test: Antimicrobial activity against Salmonella enterica serovar Typhimurium S21-2 gyrA+ with ParC S80I mutation; method in brief: as §2
Salmonella typhimurium [9] = test: Antimicrobial activity against Salmonella enterica serovar Typhimurium S21-4 with GyrA S83F, ParC S80I mutation; method in brief: as §2
Salmonella typhimurium [10] = test: Antimicrobial activity against Salmonella enterica serovar Typhimurium S21 gyrA+; method in brief: as §2
Salmonella typhimurium [11] = test: Antimicrobial activity against Salmonella enterica serovar Typhimurium CHS38 with GyrA D87G mutation; method in brief: as §2
Salmonella typhimurium [12] = test: Antimicrobial activity against Salmonella enterica serovar Typhimurium CHS14 with GyrA D87G mutation; method in brief: as §2
Salmonella typhimurium [13] = test: Antimicrobial activity against Salmonella enterica serovar Typhimurium CHS18 acrAB::Kan with GyrA S38F mutation; method in brief: as §2
Salmonella typhimurium [14] = test: Antimicrobial activity against Salmonella enterica serovar Typhimurium S21-4 acrAB::Kan with GyrA S83F, ParC S80I mutation; method in brief: as §2
Salmonella typhimurium [15] = test: Antimicrobial activity against Salmonella enterica serovar Typhimurium S21; method in brief: as §2
Salmonella typhimurium [16] = test: Antimicrobial activity against Salmonella enterica serovar Typhimurium CS1 with GyrA S83F, D87N, ParC S80I mutation; method in brief: as §2
Salmonella typhimurium [17] = test: Antimicrobial activity against Salmonella enterica serovar Typhimurium CHS14 acrAB::Kan with GyrA D87G mutation; method in brief: as §2
Salmonella typhimurium [18] = test: Antimicrobial activity against Salmonella enterica serovar Typhimurium CS3 with GyrA S83F, D87N, ParC S80I mutation; method in brief: as §2
Salmonella typhimurium [19] = test: Antimicrobial activity against Salmonella enterica serovar Typhimurium S21-3 gyrA+ with ParC S80I mutation; method in brief: as §2
Salmonella typhimurium [20] = test: Antimicrobial activity against Salmonella enterica serovar Typhimurium CS3 gyrA+ with GyrA S83F, D87N, ParC S80I mutation; method in brief: as §2
Salmonella typhimurium [21] = test: Antimicrobial activity against Salmonella enterica serovar Typhimurium S21-3 acrAB::Kan with GyrA S83F, ParC S80I mutation; method in brief: as §2
Salmonella typhimurium [22] = test: Antimicrobial activity against Salmonella enterica serovar Typhimurium CHS14 gyrA+ with GyrA D87G mutation; method in brief: as §2
Salmonella typhimurium [23] = test: Antimicrobial activity against Salmonella enterica serovar Typhimurium GyrA S21-1 acrAB::Kan with GyrA S83F mutation; method in brief: as §2
Salmonella typhimurium [24] = test: Antimicrobial activity against Salmonella enterica serovar Typhimurium CHS14 tolC::Kan with GyrA D87G mutant; method in brief: as §2
Salmonella typhimurium [25] = test: Antimicrobial activity against Salmonella enterica serovar Typhimurium CHS18 tolC::Kan with GyrA S38F mutation; method in brief: as §2
Salmonella typhimurium [26] = test: Antimicrobial activity against Salmonella enterica serovar Typhimurium S21-2 acrAB::Kan with GyrA S83F, ParC S80I mutation; method in brief: as §2
Salmonella typhimurium [27] = test: Antimicrobial activity against Salmonella enterica serovar Typhimurium S21-3 with GyrA S83F, ParC S80I mutation; method in brief: as §2
Salmonella typhimurium [28] = test: Antimicrobial activity against Salmonella enterica serovar Typhimurium S21-2 tolC::Kan with GyrA S83F, ParC S80I mutation; method in brief: as §2
Salmonella typhimurium [29] = test: Antimicrobial activity against Salmonella enterica serovar Typhimurium CS1 tolC::Kan with GyrA S83F, D87N, ParC S80I mutation; method in brief: as §2
Salmonella typhimurium [30] = test: Antimicrobial activity against Salmonella enterica serovar Typhimurium CS1 gyrA+ with GyrA S83F, D87N, ParC S80I mutation; method in brief: as §2
Salmonella typhimurium [31] = test: Antimicrobial activity against Salmonella enterica serovar Typhimurium CHS18 with GyrA S38F mutation; method in brief: as §2
Salmonella typhimurium [32] = test: Antimicrobial activity against Salmonella enterica serovar Typhimurium S21-3 tolC::Kan with GyrA S83F, ParC S80I mutation; method in brief: as §2
Salmonella typhimurium [33] = test: Antimicrobial activity against Salmonella enterica serovar Typhimurium CS3 tolC::Kan with GyrA S83F, D87N, parC S80I mutation; method in brief: as §2
Salmonella typhimurium [34] = test: Antimicrobial activity against Salmonella enterica serovar Typhimurium CHS38 tolC::Kan with GyrA D87G mutation; method in brief: as §2
Salmonella typhimurium [35] = test: Antimicrobial activity against Salmonella enterica serovar Typhimurium CS9 acrAB::Kan with GyrA S83F, D87N, ParC S80I mutation; method in brief: as §2
Salmonella typhimurium [36] = test: Antimicrobial activity against Salmonella enterica serovar Typhimurium S21-1 tolC::Kan with GyrA S83F mutation; method in brief: as §2
Salmonella typhimurium [37] = test: Antimicrobial activity against Salmonella enterica serovar Typhimurium S21-1 GyrA S83F mutant; method in brief: as §2
Salmonella typhimurium [38] = test: Antimicrobial activity against Salmonella enterica serovar Typhimurium S21-4 tolC::Kan with GyrA S83F, ParC S80I mutation; method in brief: as §2
Salmonella typhimurium [39] = test: Antimicrobial activity against Salmonella enterica serovar Typhimurium S21-2 with GyrA S83F, ParC S80I mutation; method in brief: as §2
Salmonella typhimurium [40] = test: Antimicrobial activity against Salmonella enterica serovar Typhimurium CHS18 gyrA+ with GyrA S38F mutation; method in brief: as §2
Salmonella typhimurium [41] = test: Antimicrobial activity against Salmonella enterica serovar Typhimurium CS9 tolC::Kan with GyrA S83F, D87N, ParC S80I mutation; method in brief: as §2
Salmonella typhimurium [42] = test: Antimicrobial activity against Salmonella enterica serovar Typhimurium S21 acrAB::Kan; method in brief: as §1
Salmonella typhimurium [43] = test: Antimicrobial activity against Salmonella enterica serovar Typhimurium CHS38 acrAB::Kan with GyrA D87G mutation; method in brief: as §2
Salmonella typhimurium [44] = test: Antimicrobial activity against Salmonella enterica serovar Typhimurium CS1 acrAB::Kan with GyrA S83F, D87N, ParC S80I mutation; method in brief: as §2

Question: `CCn1cc(C(=O)O)c(=O)c2ccc(C)nc21` [NALIDIXIC ACID] was tested. Which MIC (Salmonella typhimurium [1]) did it give?
Answer: Its MIC is 1 µg/mL (≈ 4.31 µM).

Question: What about the MIC (Salmonella typhimurium [2]) of the same compound?
Answer: Its MIC is > 256 µg/mL.

Question: What about the MIC (Salmonella typhimurium [3]) of the same compound?
Answer: The MIC was 4 µg/mL (≈ 17.2 µM).

Question: And the MIC (Salmonella typhimurium [4])?
Answer: The MIC was 8 µg/mL (≈ 34.4 µM).

Question: And the MIC (Salmonella typhimurium [5])?
Answer: The MIC was > 256 µg/mL.

Question: What about the MIC (Salmonella typhimurium [6]) of the same compound?
Answer: Its MIC is 4 µg/mL (≈ 17.2 µM).

Question: And the MIC (Salmonella typhimurium [7])?
Answer: The MIC was > 256 µg/mL.

Question: And the MIC (Salmonella typhimurium [8])?
Answer: Its MIC is 64 µg/mL (≈ 276 µM).

Question: What about the MIC (Salmonella typhimurium [9]) of the same compound?
Answer: Its MIC is > 256 µg/mL.

Question: What about the MIC (Salmonella typhimurium [10]) of the same compound?
Answer: Its MIC is 4 µg/mL (≈ 17.2 µM).

Question: And the MIC (Salmonella typhimurium [11])?
Answer: The MIC was 32 µg/mL (≈ 138 µM).

Question: And the MIC (Salmonella typhimurium [12])?
Answer: Its MIC is 128 µg/mL (≈ 551 µM).

Question: And the MIC (Salmonella typhimurium [13])?
Answer: The MIC was 16 µg/mL (≈ 68.9 µM).

Question: And the MIC (Salmonella typhimurium [14])?
Answer: The MIC was > 256 µg/mL.

Question: What about the MIC (Salmonella typhimurium [15]) of the same compound?
Answer: The MIC was 4 µg/mL (≈ 17.2 µM).

Question: And the MIC (Salmonella typhimurium [16])?
Answer: Its MIC is > 256 µg/mL.

Question: What about the MIC (Salmonella typhimurium [17]) of the same compound?
Answer: Its MIC is 8 µg/mL (≈ 34.4 µM).

Question: And the MIC (Salmonella typhimurium [18])?
Answer: The MIC was > 256 µg/mL.

Question: What about the MIC (Salmonella typhimurium [19]) of the same compound?
Answer: The MIC was > 256 µg/mL.

Question: And the MIC (Salmonella typhimurium [20])?
Answer: The MIC was 4 µg/mL (≈ 17.2 µM).

Question: What about the MIC (Salmonella typhimurium [21]) of the same compound?
Answer: Its MIC is 64 µg/mL (≈ 276 µM).

Question: And the MIC (Salmonella typhimurium [22])?
Answer: The MIC was 4 µg/mL (≈ 17.2 µM).

Question: And the MIC (Salmonella typhimurium [23])?
Answer: Its MIC is 32 µg/mL (≈ 138 µM).

Question: And the MIC (Salmonella typhimurium [24])?
Answer: The MIC was 16 µg/mL (≈ 68.9 µM).

Question: And the MIC (Salmonella typhimurium [25])?
Answer: Its MIC is 32 µg/mL (≈ 138 µM).

Question: And the MIC (Salmonella typhimurium [26])?
Answer: Its MIC is 64 µg/mL (≈ 276 µM).

Question: And the MIC (Salmonella typhimurium [27])?
Answer: Its MIC is > 256 µg/mL.

Question: What about the MIC (Salmonella typhimurium [28]) of the same compound?
Answer: The MIC was 64 µg/mL (≈ 276 µM).

Question: And the MIC (Salmonella typhimurium [29])?
Answer: Its MIC is 256 µg/mL (≈ 1100 µM).

Question: What about the MIC (Salmonella typhimurium [30]) of the same compound?
Answer: The MIC was 4 µg/mL (≈ 17.2 µM).

Question: And the MIC (Salmonella typhimurium [31])?
Answer: Its MIC is 256 µg/mL (≈ 1100 µM).

Question: And the MIC (Salmonella typhimurium [32])?
Answer: Its MIC is 32 µg/mL (≈ 138 µM).

Question: And the MIC (Salmonella typhimurium [33])?
Answer: Its MIC is 256 µg/mL (≈ 1100 µM).

Question: And the MIC (Salmonella typhimurium [34])?
Answer: Its MIC is 0.5 µg/mL (≈ 2.15 µM).

Question: And the MIC (Salmonella typhimurium [35])?
Answer: The MIC was > 256 µg/mL.

Question: What about the MIC (Salmonella typhimurium [36]) of the same compound?
Answer: Its MIC is 32 µg/mL (≈ 138 µM).

Question: What about the MIC (Salmonella typhimurium [37]) of the same compound?
Answer: Its MIC is 256 µg/mL (≈ 1100 µM).

Question: What about the MIC (Salmonella typhimurium [38]) of the same compound?
Answer: The MIC was > 256 µg/mL.

Question: And the MIC (Salmonella typhimurium [39])?
Answer: The MIC was > 256 µg/mL.

Question: And the MIC (Salmonella typhimurium [40])?
Answer: Its MIC is 32 µg/mL (≈ 138 µM).

Question: And the MIC (Salmonella typhimurium [41])?
Answer: Its MIC is 256 µg/mL (≈ 1100 µM).

Question: And the MIC (Salmonella typhimurium [42])?
Answer: Its MIC is 1 µg/mL (≈ 4.31 µM).

Question: And the MIC (Salmonella typhimurium [43])?
Answer: The MIC was 1 µg/mL (≈ 4.31 µM).

Question: And the MIC (Salmonella typhimurium [44])?
Answer: Its MIC is > 256 µg/mL.
